Bioassay records: PubChem BioAssay, several laboratories
KCNQ1 inh = inhibitors of human KCNQ1 channel, primary screen, cell-based, thallium flux, high-throughput. CHO-K1 KCNQ1, FluxOR thallium flux fluorescence; hits give high values. actives 1.3% (n = 310,000). B-score at 10 µM. Potassium voltage-gated channel subfamily KQT member 1 (Homo sapiens), P51787;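 active = compounds whose thallium flux B-score, printed positive for inhibition, exceeds three library SD while starting fluorescence stays within three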;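 also: channel opened by potassium depolarization with thallium stimulus after 20 min compound exposure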
hERG rescue = hERG rescue from dofetilide block, primary screen, cell-based, CHO-hERG, FluxOR thallium flux, dofetilide IC70; Voltage-gated inwardly rectifying potassium channel KCNH2 (Homo sapiens), Q12809; dofetilide IC70 present; activation (rescue from dofetilide block), less the hit threshold, % at 10 µM; actives 0.51% (n = 310,000); AID 1511, 2009;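 active = activation above the mean of controls blocked by dofetilide plus 5 SD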;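 also: thallium influx through hERG after potassium depolarization seen as dye fluorescence rise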
KCNQ1 pot = potentiators or activators of KCNQ1 channel, primary screen, cell-based, thallium flux, high-throughput; Potassium voltage-gated channel subfamily KQT member 1 (Homo sapiens), P51787; CHO-K1 KCNQ1, thallium flux FluxOR fluorescence; hits give high values; AID 2648, 2010; B-score at 10 µM; actives 0.35% (n = 310,000);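 active = fluorescence ratio B-score, a plate-corrected score, at least three library SD, with initial intensity B-score within 5 SD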
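Doses: Single concentration per compound, DMSO matched to controls | Test system: KCNQ1-transfected CHO-K1 cells | Timing: 90 min dye loading and 20 min compound exposure, both at room temperature | Measured by: Kinetic FluxOR thallium fluorescence, 10-s 1-Hz baseline, 110-s post-stimulus read | Medium: Assay buffer with matched DMSO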
AI-2 QS modul = Vibrio harveyi AI-2 quorum sensing modulators, primary screen, JMH597 strain, luminescence/OD600 ratio; actives 0.4% (n = 300,000); AID 2094, 2009; activity change, % at 7.5 µM; Vibrio harveyi JMH597 AI-2 luminescence/OD600 ratio, 9 h; hits give low values; strain lacks LuxN and CqsS sensors; 0 = neutral-control median; in the data active = activity change below about -75%, passing the limit was not always enough; inconclusive = no clear call, values can overlap the other calls;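 also: luminescence divided by OD600 gain over 9 h not by final OD600 alone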
Cl transport mod = KCC2 cotransporter modulators, thallium flux, primary screen, cell-based, HEK293 KCC2, FluoZin-2 fluorescence, MLSMR | Solute carrier family 12 member 5 (Homo sapiens), Q9H2X9 | KCC2 cells, thallium flux FluoZin-2 fluorescence | B-score of Tl+ flux slope (higher = more flux/activation; lower = inhibition) at 10 µM | actives 2.2% (n = 190,000) | AID 1456, 2008;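 active = thallium flux slope and its plate-corrected score both differing from the plate sample mean at a set confidence after two filtering rounds, in either direction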;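 also: slope of fluorescence scaled to starting intensity during 10 to 20 s after thallium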
Mot1-301 SUMO = yeast Mot1-301 growth rescue at high temperature, primary screen, SUMOylation pathway inhibitor project, S. cerevisiae, ATP luminescence, 38.5C; S. cerevisiae Mot1-301 growth rescue; percent above DMSO median, 100 means doubled; growth rescue, % at 18.8 µM; actives 1% (n = 320,000);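 active = every valid replicate shows activation above 250% relative to neutral control wells; inactive = the rest, any valid replicate at or below 250%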
Mot1 SUMO dose = growth restoration of Mot1-301 yeast on galactose, dose response, SUMO pathway inhibitor project, whole organism, S. cerevisiae, ATP luminescence, cherry-picked samples | shares compounds with Mot1-301 SUMO | S. cerevisiae Mot1-301 galactose growth, 24 h; -100 = growth of slx-deleted rescue strain | growth activity, percent, % at 42 µM | 2,300 tested, under 10 active | AID 493004, 2010;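 active = Signal drops as the depositor expects, and the fitted half-maximal dose is no more than ten times the top valid tested dose; inconclusive = Poor fit, or a flat curve whose signal drops by 30% to 70%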;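 also: more negative values mean stronger growth rescue toward the control strain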
Hits are given with their value; . = inactive; ? = inconclusive; / = no result given; + = active, no number. This is a sample that favours compounds with a hit; in the whole collection about 4.2% have one here.

SMILES | KCNQ1 inh | hERG rescue | KCNQ1 pot | AI-2 QS modul | Cl transport mod | Mot1-301 SUMO | Mot1 SUMO dose
O=C(NC1CC1)C1CCN(C2CCN(C(=O)/C=C/c3ccc(F)cc3)CC2)CC1 | . | . | . | . | / | . | /
O=C(NCCCN1CCN(c2ccccc2F)CC1)Nc1ccccc1[N+](=O)[O-] | . | . | . | . | . | 447 | .
CSc1nnc2c3cc(C)ccc3n(Cc3ccccc3)c2n1 | . | . | . | . | . | 910 | .
COC(=O)[C@@]12CCCCN1[C@H](c1ccc(-c3cccc(Cl)c3)c(OC)c1)[C@H]1C(=O)N(C)C(=O)[C@H]12 | . | . | . | . | / | 766 | .
COc1cc(OC)cc(OC(=O)c2ccc3c(=O)n4c(nc3c2)CCC4)c1 | . | . | . | . | / | 359 | .
CC1(C)C2CC=C(/C=N/NC(=S)Nc3cccnc3)C1C2 (stereo not given) | . | . | . | . | . | 745 | .
COc1ccc(/C=C2\SC(=S)N(CC(=O)NC3C=CS(=O)(=O)C3)C2=O)cc1 (stereo not given) | . | . | . | . | / | . | /
CCc1nnc(NC(=O)c2cccc(S(=O)(=O)N3CCN(c4ccccc4)CC3)c2)s1 | . | 5.5 | . | . | . | 572.0 | .
Cc1nn(C)cc1S(=O)(=O)Nc1ncccn1 | . | . | . | . | / | 598 | .
CN(CC(=O)Nc1c(Cl)cccc1Cl)C(=O)CCNS(=O)(=O)c1ccccc1C(F)(F)F | . | . | . | . | / | . | /
Cc1ccc2nc(Cl)c(/C=N/Nc3nc(C)cc(C)n3)c(=O)n2c1 | . | . | . | . | . | / | /
COc1ccc(-n2c(SCC(N)=O)nc3sc4c(c3c2=O)CCC4)cc1 | . | . | . | . | . | . | /
COc1ccc(CN2CC(=O)N(c3ccccc3C)C2=S)cc1OC | . | . | . | . | . | 672 | .
Cc1c(NC(=O)c2cc(-n3cnnc3)ccc2Cl)cccc1-c1nc2ccccc2s1 | . | . | . | . | / | . | /
CN(C)c1ccc(/C=C/c2cccc[n+]2[O-])cc1 | . | . | . | . | . | 584 | .
CCc1ccc(-c2cc(C(=O)N/N=C/c3c[nH]c4ccccc34)[nH]n2)cc1 | . | . | . | . | . | . | /
O=C(Nc1nnc(-c2ccncc2)o1)c1cccc(N2C(=O)CCC2=O)c1 | . | . | . | . | . | . | /
O=C(c1cccc(COCC(F)(F)C(F)F)c1)N1CCN(c2ccccc2)CC1 | . | . | . | . | . | . | /
CCCC(=O)Oc1c(S(=O)(=O)c2ccc(C)cc2)c(C)nn1C(C)(C)C | . | . | . | . | . | 635 | .
O=C(N/N=C/c1cn(-c2ccccc2)nc1-c1ccccc1)c1ccco1 | . | . | . | . | . | . | /
CCOc1ccccc1C(=O)OCC(=O)NCc1ccc2c(c1)OCO2 | / | / | / | / | / | . | /
COc1cc(C(=O)O)ccc1OCc1ccncc1 | . | . | . | . | / | . | /
COCCCNC(=O)c1ccc(S(=O)(=O)c2ccc(Cl)cc2)c(NC(C)=O)c1 | . | . | . | . | / | . | /
COc1ccc(NC(=O)CN2CCCCC2)cc1S(=O)(=O)N1CCCCC1 | / | / | / | / | / | . | /
O=C(OCCCN=C1NS(=O)(=O)c2ccccc21)c1cccs1 | . | . | . | . | . | 579 | .
SMILES | KCNQ1 inh | hERG rescue | KCNQ1 pot | AI-2 QS modul | Cl transport mod | Mot1-301 SUMO | Mot1 SUMO dose
CC1(C)CC(=O)C2=C(C1)OC(N)=C(C#N)C21C(=O)N(CN2CCOCC2)c2ccccc21 (stereo not given) | . | . | . | . | . | 457 | .
O=C(c1cccc2ccccc12)C1CCCN(C(=O)c2ccc(N3CCOCC3)cc2)C1 (stereo not given) | . | . | . | . | . | . | /
O=C(CCCC(=O)N/N=C/c1ccccc1C(=O)O)N/N=C/c1ccccc1C(=O)O | . | . | . | . | . | 419 | .
COC(=O)c1ccccc1N(C)S(C)(=O)=O | . | . | . | . | . | 563 | .
CC1(C)C=C(c2ccc(O)cc2)CC(C)(C)N1 | . | . | . | . | / | 660 | .
COc1ccc(C2N(c3ccccc3)CCN2c2ccccc2)cc1O | . | . | . | . | . | . | /
CC1=NN(C(=O)c2ccc(Cn3cc([N+](=O)[O-])cn3)cc2)C(O)(C(F)(F)F)C1 (stereo not given) | . | . | . | . | . | . | /
Cc1csc(=O)n1CCC(=O)OCC(=O)c1ccc(Br)cc1 | . | . | . | . | / | . | /
CN(C)S(=O)(=O)c1cc(NC(=O)CSc2nn(-c3ccc(Cl)cc3)c(=S)s2)ccc1Cl | . | . | . | . | . | 555 | .
CCNc1ccccc(C(=O)/C=C/c2ccc3c(c2)OCO3)c1=O | . | . | . | . | . | 439 | .
Cc1cc(C)c(NC(=O)CN(C)C(C)C(=O)N2CCc3ccccc32)c(C)c1 (stereo not given) | / | / | / | / | / | . | /
CCOc1ccccc1CN1CCN(Cc2ccon2)CC1CCO (stereo not given) | . | . | . | . | . | 817 | .
CC1CC2=C(NC(=S)NC2c2cccc(F)c2)/C(=C/c2cccc(F)c2)C1 (stereo not given) | . | . | . | . | . | / | /
O=C(Nc1ccncc1Cl)c1ccncc1 | . | . | . | . | / | 434.8 | .
COc1ccc(/C=N/NC(=O)COc2cc(C)cc(C)c2)cc1COC(C)=O | . | . | . | . | / | . | /
COc1ccc(NC(=S)N/N=C/c2ccc(F)c(F)c2)cc1 | . | . | . | . | . | . | /
CCOc1ccc2nc(CN3CCN(Cc4ccccc4OCC)C(CCO)C3)ccc2c1 (stereo not given) | . | . | . | . | / | 511 | .
Cc1ccc(Oc2ccc(OCC(=O)Nc3ccncc3)cc2)cc1 | / | / | / | / | / | 378 | .
CCCCNS(=O)(=O)c1ccc(OC)cc1 | . | . | . | . | . | 495 | .
Cc1ccc(S(=O)(=O)NN2C(=O)/C(=C/c3ccccn3)SC2=S)cc1 | . | . | . | . | . | . | /
NS(=O)(=O)c1ccc(NC(=S)Nc2ccn(Cc3cccc4ccccc34)n2)cc1 | . | . | . | . | . | . | /
Cc1ccc(C(=O)NC(NC(=O)c2ccc(C)cc2)C(Cl)Cl)cc1 | . | . | . | . | . | 377.5 | .
COC(=O)Nc1ccc(S(=O)(=O)N2CCCC(C(=O)NC3CCS(=O)(=O)C3)C2)cc1 (stereo not given) | . | . | . | . | . | 387 | .
